From ChEMBL document CHEMBL1144038, “Fluorinated methylenecyclopropane analogues of nucleosides. Synthesis and antiviral activity of (Z)- and (E)-9-{[(2-fluoromethyl-2-hydroxymethyl)-cyclopropylidene]methyl}adenine and -guanine” (Bioorg Med Chem, 2008) come the findings set out here.

Molecules are shown by their SMILES. Active and inactive are the calls of the source. No cut-off for these calls is given here. Some results are limits rather than exact numbers.

The subject of data set [1] is Human betaherpesvirus 5. Briefly: Antiviral activity against Human cytomegalovirus Towne infected in HFF cells by plaque reduction assay. It counts as functional, organism-based. The conditions noted are these: Human betaherpesvirus 5, Towne. Background: Plaques are areas of infected cells; plaque reduction assays count them against a control.
Data set [2] deals with Human betaherpesvirus 5. Kind of data set: Antiviral activity against Human cytomegalovirus AD169 infected in HFF cells by plaque reduction assay. It is filed as functional, organism-based.
In data set [3] the test system is Human gammaherpesvirus 4. Kind of data set: Antiviral activity against Epstein-Barr virus infected in human akata cells. It counts as functional, organism-based. Conditions: human gammaherpesvirus 4, Akata. Summed up: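 Akata cells kept in RPMI 1640 with 10% fetal bovine serum, L-glutamine, penicillin and gentamicin at 37 °C, 5% CO2. Lytic infection induced in latently infected cells with F(ab')2 goat anti-human IgG. Total DNA purified; EBV genome copies quantified by real-time TaqMan PCR (900 nM primers, 200 nM probe).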

Another data set concerns Hepatitis C virus. Kind of data set: Antiviral activity against Hepatitis C virus infected in human Huh7 AVA5 cells by replicon assay. It counts as functional, organism-based, Hepacivirus hominis. Conditions: Huh-7. Summed up: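 HCV subgenomic CON1 genotype 1b replicon line AVA5 (Huh7), sub-confluent cultures. Compound added daily in fresh medium for 3 days. Assessed 24 h after last dose: intracellular HCV RNA by blot hybridization for EC50; cytotoxicity (CC50) by neutral red dye uptake.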

The nature of data set [4]: Cytotoxicity against HFF cells. It counts as cell-based. The conditions noted are these: human.
A short description of data set [5]: Cytotoxicity against human akata cells by DNA hybridization assay. It is filed as cell-based. The gist of the method: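 Latently infected Akata cells grown in RPMI 1640 with 10% fetal bovine serum, L-glutamine, penicillin and gentamicin at 37 °C in humidified 5% CO2.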
Data set [6] is described as follows: Cytotoxicity against human Huh7 AVA5 cells. It counts as cell-based, Huh-7. Summed up: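 AVA5 replicon cells (Huh7 carrying subgenomic CON1 HCV, genotype 1b) kept as sub-confluent cultures. Compound given daily in fresh medium for 3 days. Viability was read by neutral red dye uptake 24 h after the last dose.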
A short description of data set [7]: Selectivity index, ratio of CC50 for human akata cells to EC50 for Epstein-Barr virus. It is filed as functional.
The nature of data set [8]: Cytotoxicity against human Daudi cells by DNA hybridization assay. It is filed as cell-based.
The test system of data set [9] is Human gammaherpesvirus 4. Briefly: Antiviral activity against Epstein-Barr virus infected in human daudi cells by DNA hybridization assay. It counts as functional, organism-based. Conditions: human gammaherpesvirus 4, Daudi.
A short description of data set [10]: Selectivity index, ratio of CC50 for human Daudi cells to EC50 for Epstein-Barr virus. It is filed as functional.
In data set [11] the test system is Human gammaherpesvirus 4. Briefly: Antiviral activity against Epstein-Barr virus infected in human daudi cells by viral capsid immunofluorescence ELISA. It counts as functional, organism-based. Conditions: human gammaherpesvirus 4, Daudi. (In general: ELISA stands for enzyme-linked immunosorbent assay.)
In data set [12] the test system is Human gammaherpesvirus 4. Briefly: Antiviral activity against Epstein-Barr virus infected in human H1 cells by DNA hybridization assay. It counts as functional, organism-based. The conditions noted are these: human gammaherpesvirus 4, H1.

Take `Nc1ncnc2c1ncn2/C=C1/CC1(CO)CF` (stereo not drawn): the values for the EC50 with Human betaherpesvirus 5 [1], in the data set with Human gammaherpesvirus 4 [3] and in the data set on Hepatitis C virus were 46 µM, 0.5 µM and 6.5 µM, respectively. Further, the result in the data set on Human betaherpesvirus 5 [2] was inactive. The CC50 in data set [4] is more than 100 µM; in data set [5] it was 55.7 µM; in data set [6], 11 µM.

In turn, `Nc1nc2c(ncn2/C=C2/CC2(CO)CO)c(=O)[nH]1` [FILOCICLOVIR] had a cytotoxic concentration (CC50) in data set [5] of more than 100 µM. In addition, in data set [7], the Selectivity index is more than 40.

Regarding `Nc1nc2c(ncn2/C=C2/CC2(CO)CF)c(=O)[nH]1` (stereo not drawn), in the data set on Human gammaherpesvirus 4 [3], the EC50 is 7.5 µM. In data set [5], this molecule came in with a CC50 of 59.7 µM.

Regarding `Nc1ncnc2c1ncn2/C=C1\CC1(F)CO` (stereo not drawn), the CC50 in [8] was more than 209 µM. Further, the EC50 in the data set with Human gammaherpesvirus 4 [9] was found to be 167 µM; in the data set on Human gammaherpesvirus 4 [11], 2.3 µM; with Human gammaherpesvirus 4 [12], 3.6 µM. In addition, the Selectivity index in data set [10] was more than 1.25.

`Nc1nc2c(ncn2/C=C2/CC2(F)CO)c(=O)[nH]1` (stereo not drawn) returned a CC50 in [8] of more than 199 µM. In addition, the EC50 with Human gammaherpesvirus 4 [9] came to 8 µM. The Selectivity index in [10] is more than 24.9.

Consider `Nc1nc2c(ncn2/C=C2\CC2(F)CO)c(=O)[nH]1` (stereo not drawn), for which the CC50 in data set [8] is more than 199 µM. For the same molecule, the EC50 with Human gammaherpesvirus 4 [9] was 29.1 µM; in the data set on Human gammaherpesvirus 4 [11], less than 0.32 µM. For the same molecule, in data set [10], the Selectivity index is listed as more than 6.8.

`Nc1nc2c(ncn2COC(CO)CO)c(=O)[nH]1` [GANCICLOVIR] displayed an EC50 in the data set on Human betaherpesvirus 5 [1] of 2.5 µM. Moreover, in data set [4], the CC50 is more than 100 µM.

`Nc1nc2c(ncn2/C=C2\CC2(CO)CF)c(=O)[nH]1` (stereo not drawn) had an EC50 in the data set with Human gammaherpesvirus 4 [3] of 3.2 µM. In data set [5], this molecule showed a CC50 of 64.1 µM.

For the molecule `Nc1ncnc2c1ncn2/C=C1/CC1(F)CO` (stereo not drawn), in data set [8], the CC50 is more than 213 µM. The same molecule registered an EC50 in the data set with Human gammaherpesvirus 4 [9] of 6.8 µM. In addition, the Selectivity index in [10] was more than 31.3.

In the data set with Human gammaherpesvirus 4 [3], `Nc1ncnc2c1ncn2/C=C1\CC1(CO)CF` (stereo not drawn) gave an EC50 of 3.4 µM. The molecule also yielded a CC50 in [5] of 53.6 µM.

As to `Nc1nc2c(ncn2COCCO)c(=O)[nH]1` [ACYCLOVIR], the response in the data set on Human gammaherpesvirus 4 [3] was half-maximal at 1.7 µM (EC50).

As a reminder, the EC50 is the concentration giving half of the maximal effect. The term CC50 denotes the concentration that lowers cell viability or growth by half. Low readings indicate greater toxicity to the cells, high ones lower toxicity to the cells.
